Results from PubChem BioAssay.
Activity calls are given as the source filed them.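 The calls were made as follows, unless noted: active = viability at or below 30% in both replicate assays; inconclusive = viability at or below 30% in just one of the two assays; inactive = the rest.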

Columns and labels:
[1] = Her2 expression decrease, cell viability multiplex – SKBR3 breast tumor cells, AlphaScreen, ATP viability, primary screen (AID 461;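 active = Her2 level under about 52% in both replicate screens, with viability over 70% of control, limit read from the data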;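 as to Her2 level: lower value means less Her2 protein in the cells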;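 as to viability: percent of carrier control wells set as 100% viability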); conditions: SKBR3 Her2 protein level, 18-24 h, measured here: SKBR3 viability, ATP luminescence, at 10 µM
[2] = biological target: Receptor tyrosine-protein kinase erbB-2 (Homo sapiens) (UniProt P04626); assay: as above; conditions: 18-24 h, at 10 µM, stronger effect = lower value
[3] = reduced viability of SK-BR-3 breast cancer cells – cell-based, 24 h, human, pilot screen (AID 572;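 active = viability at or below 10% of carrier control in both of two separate runs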;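 also: compound exposure lasted between 18 and 24 h rather than exactly 24 h; 100% = carrier-treated control wells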); conditions: SK-BR-3 viability, CellTiter-Glo luminescence, at 10 µM, stronger effect = lower value
[4] = HUVEC growth inhibition – cell-based, human, primary screen (AID 575); conditions: HUVEC proliferation, CellTiter-Glo luminescence, 72 h; at 10 µM; stronger effect = lower value;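 also: 100% = median of untreated cell wells with 0.1% DMSO on each plate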
How it was run: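 System – primary HUVEC, no more than 12 passages · Medium – Low-serum (2% FBS) EBM, supplemented · Times – 72 h exposure, 37 °C, 5% CO2, 30 min RT equilibration · Measured by – luminescent ATP assay · Read-out – % viability relative to median vehicle-well signal on each plate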

[5] = H69AR cell proliferation blockers – human, duplicate replicates, primary screen (AID 580;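 active = viability at or under a set limit in both replicates, limit being median viability minus 3 SD, cut at about 48% in these data, passing the limit was not always enough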;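 also: 100% = mean luminescence of untreated wells and 0% = no signal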); conditions: H69AR lung tumor cells viability, ATP luminescence, 72 h; at 10 µM; stronger effect = lower value
[6] = MRP1 drug-resistance reversers in H69AR cells – cell-based, doxorubicin co-treatment, pilot screen (AID 601;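 active = viability loss from added drug above about 55%, and viability with drug at most 40%, in both replicates, limit read from the data, passing the limit was not always enough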); conditions: CellTiter-Glo, 72 h, at 10 µM; for differential viability (reversal): stronger effect = higher value
[7] = yeast transport mutant growth inhibition pilot in 384-well plates, post-Golgi transport modulator project (AID 636; in the data active = inhibition above about 31%); conditions: absorbance 615 nm, about 18 h, stronger effect = higher value
[8] = growth suppression of yeast trafficking mutant, preliminary HTS, modulators of trafficking downstream of Golgi apparatus project, 1536-format plate, OD 615 nm (AID 637; in the data active = inhibition above about 30%); conditions: yeast transport mutant growth, absorbance 615 nm, 18 h; stronger effect = higher value
[9] = H69AR cells + 2 uM doxorubicin, measured here: viability with 2 uM doxorubicin, stronger effect = lower value
[10] = H69AR cells, compound alone cytotoxicity

Chain of Receptor tyrosine-protein kinase erbB-2 (Homo sapiens) (P04626 whole entry, looked up): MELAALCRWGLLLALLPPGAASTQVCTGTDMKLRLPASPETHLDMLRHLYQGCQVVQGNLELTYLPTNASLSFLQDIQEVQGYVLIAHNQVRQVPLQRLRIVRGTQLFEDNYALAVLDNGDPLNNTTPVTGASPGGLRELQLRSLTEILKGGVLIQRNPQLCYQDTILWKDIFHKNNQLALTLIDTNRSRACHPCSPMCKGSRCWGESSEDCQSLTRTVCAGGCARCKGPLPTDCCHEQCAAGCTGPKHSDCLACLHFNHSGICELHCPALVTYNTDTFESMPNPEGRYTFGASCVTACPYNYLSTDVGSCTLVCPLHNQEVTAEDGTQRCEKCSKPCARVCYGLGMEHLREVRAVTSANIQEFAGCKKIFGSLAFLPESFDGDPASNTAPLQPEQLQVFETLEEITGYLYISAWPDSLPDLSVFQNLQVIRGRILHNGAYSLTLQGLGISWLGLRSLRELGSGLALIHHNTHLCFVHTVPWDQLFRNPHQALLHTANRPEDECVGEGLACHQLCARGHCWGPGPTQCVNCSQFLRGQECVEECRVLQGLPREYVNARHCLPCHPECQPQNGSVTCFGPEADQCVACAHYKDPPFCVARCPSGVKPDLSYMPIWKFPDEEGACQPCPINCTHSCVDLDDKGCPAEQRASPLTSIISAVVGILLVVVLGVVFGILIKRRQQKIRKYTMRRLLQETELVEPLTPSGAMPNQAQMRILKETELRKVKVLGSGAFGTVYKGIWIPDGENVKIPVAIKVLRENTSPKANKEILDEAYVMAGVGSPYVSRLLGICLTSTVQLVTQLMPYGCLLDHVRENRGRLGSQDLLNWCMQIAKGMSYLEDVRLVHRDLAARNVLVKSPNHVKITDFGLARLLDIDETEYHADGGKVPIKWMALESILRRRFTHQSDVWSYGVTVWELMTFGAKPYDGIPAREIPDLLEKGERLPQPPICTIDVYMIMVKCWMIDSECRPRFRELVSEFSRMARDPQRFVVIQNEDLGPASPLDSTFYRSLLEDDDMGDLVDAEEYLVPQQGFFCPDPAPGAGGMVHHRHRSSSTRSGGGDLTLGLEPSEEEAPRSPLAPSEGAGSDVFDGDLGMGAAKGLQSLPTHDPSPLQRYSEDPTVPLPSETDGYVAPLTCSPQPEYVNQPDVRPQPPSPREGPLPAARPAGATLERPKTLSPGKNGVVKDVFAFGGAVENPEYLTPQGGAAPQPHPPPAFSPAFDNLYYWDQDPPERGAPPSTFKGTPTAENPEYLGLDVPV

Structure (SMILES)	viability [1] [%]	Her2 level [2]	viability [3]	viability [4]	viability [5]	differential viability (reversal) ([6]; H69AR cells + 2 uM doxorubicin)	viability [6, 9] [%]	viability [6, 10] [%]	inhibition [7]	inhibition [8]
CC1(C)Cc2noc(N)c2C(C)(C)N1O	121	91% (inactive)	121% (inactive)	89.5% (inactive)	95.6% (inactive)	14.8% (inactive)	80.8	95.6	-4.61% (inactive)	2.7% (inactive)
COc1ccc(/C(O)=C2/C(=O)C(=O)N(CC3CCCO3)C2c2cccc(OC)c2)cc1 (stereo not given)	106	87.5% (inactive)	106% (inactive)	81.9% (inactive)	94.2% (inactive)	7.73% (inactive)	86.5	94.2	-4.93% (inactive)	2.3% (inactive)
CCOc1ccc2c(c1)sc1nc(C(=O)OC)cc(=O)n12	94	84% (inactive)	94% (inactive)	104% (inactive)	84.8% (inactive)	-0.545% (inactive)	85.4	84.8	-6.49% (inactive)	-6% (inactive)
Cc1cccc(-c2cc3nc(C)cc(NCCCN(C)C)n3n2)c1	91.5	87.5% (inactive)	91.5% (inactive)	57.5% (inactive)	82.8% (inactive)	6.94% (inactive)	75.8	82.8	-6.93% (inactive)	1.97% (inactive)
O=c1c2ccccc2nnn1CSc1nc2cc(Cl)ccc2c(=O)n1Cc1ccco1	102	104% (inactive)	102% (inactive)	81.5% (inactive)	86.4% (inactive)	4.62% (inactive)	81.7	86.4	-0.53% (inactive)	-4.03% (inactive)
CCn1cc(C(=O)Nc2cc3c(cc2NC(C)=O)OCCO3)c(=O)c2ccc(C)nc21	96.5	100% (inactive)	96.5% (inactive)	106% (inactive)	91% (inactive)	-4.02% (inactive)	95	91	-6.13% (inactive)	0.48% (inactive)
Cc1ccc(S(=O)(=O)N(CCO)c2cc3c(s2)CCCC3)cc1	114	94.5% (inactive)	114% (inactive)	68.6% (inactive)	81.9% (inactive)	-3.64% (inactive)	85.6	81.9	-5.32% (inactive)	-7.5% (inactive)
CC(=O)N1CCN(C(C)=O)C1c1ccccc1	93.5	136% (inactive)	93.5% (inactive)	77.9% (inactive)	91.4% (inactive)	2.34% (inactive)	89.1	91.4	3.46% (inactive)	-7% (inactive)
CCOC(=O)Cn1c2c(c(=N)c3ccccc31)CCC2	122	98% (inactive)	122% (inactive)	89.4% (inactive)	92.6% (inactive)	2.31% (inactive)	90.3	92.6	-6.27% (inactive)	-1.15% (inactive)
COc1cc(C)c(-c2cc(C(=O)O)c(C)o2)cc1C(C)C	99.5	88% (inactive)	99.5% (inactive)	95.7% (inactive)	91.8% (inactive)	6.8% (inactive)	85	91.8	-3.87% (inactive)	-5.4% (inactive)
Cc1ccccc1-n1c(=O)cc(NCc2ccc3c(c2)OCO3)[nH]c1=O	94.5	89.5% (inactive)	94.5% (inactive)	104% (inactive)	103% (inactive)	2.75% (inactive)	100	103	-2.57% (inactive)	1.75% (inactive)
C#CCSc1nnc(-c2ccccc2)c(=O)[nH]1	92.5	91% (inactive)	92.5% (inactive)	89.4% (inactive)	94.7% (inactive)	3.12% (inactive)	91.5	94.7	-3.92% (inactive)	-5.9% (inactive)
Cc1ccc(-c2cc(C(=O)N3CCCC3)no2)cc1	93.5	106% (inactive)	93.5% (inactive)	96% (inactive)	95.1% (inactive)	2% (inactive)	93.1	95.1	-2.11% (inactive)	-5.16% (inactive)
CCn1c(=O)n(CC(=O)NCc2ccccc2OC)c(=O)c2ccccc21	95	84% (inactive)	95% (inactive)	87.5% (inactive)	101% (inactive)	3.65% (inactive)	97.4	101	0.92% (inactive)	-3.06% (inactive)
O=C(CCCCCN1C(=O)CCC1=O)NCc1ccccc1	103	73% (inactive)	103% (inactive)	100% (inactive)	98.2% (inactive)	13.5% (inactive)	84.7	98.2	-7.97% (inactive)	4.13% (inactive)
COc1ccc(C2=NO[C@@H]3C(=O)N(c4cccc(C)c4C)C(=O)[C@H]23)cc1OC	104	106% (inactive)	104% (inactive)	97.7% (inactive)	91.5% (inactive)	-7.95% (inactive)	99.5	91.5	4.29% (inactive)	-3.49% (inactive)
N#Cc1c2n(c(=S)n(-c3ccccn3)c1=O)CCCCC2	81.5	91.5% (inactive)	81.5% (inactive)	97.8% (inactive)	86% (inactive)	-5.17% (inactive)	91.1	86	2.99% (inactive)	-10.7% (inactive)
COCCNS(=O)(=O)c1cc(F)ccc1OC	90	99.5% (inactive)	90% (inactive)	95.1% (inactive)	103% (inactive)	5.13% (inactive)	97.6	103	-4.32% (inactive)	-5.74% (inactive)
COCCn1c(NCc2ccc(C)cc2)nc2c1c(=O)[nH]c(=O)n2C	108	87.5% (inactive)	108% (inactive)	87.2% (inactive)	107% (inactive)	7.44% (inactive)	99.5	107	-2.27% (inactive)	-1.29% (inactive)
CC(C)Cn1c(N)c(C(=O)COC(=O)c2cc(-c3ccco3)nc3ccccc23)c(=O)n(C)c1=O	78.5	80% (inactive)	78.5% (inactive)	66.8% (inactive)	89.3% (inactive)	-1.72% (inactive)	91.1	89.3	-4.32% (inactive)	-6.67% (inactive)
CC(=O)Nc1c(-c2ccc(F)cc2)nc2ccccn12	94.5	107% (inactive)	94.5% (inactive)	114% (inactive)	87.7% (inactive)	-19.5% (inactive)	107	87.7	-4.67% (inactive)	1% (inactive)
COc1cc2c(cc1OC)C(C)N(C(=O)c1cc3n(n1)C(C(F)(F)F)CC(c1ccco1)N3)CC2 (stereo not given)	108	68.5% (inactive)	108% (inactive)	62% (inactive)	75% (inactive)	-14.3% (inactive)	89.3	75	-6% (inactive)	4.26% (inactive)
CCCC(=O)N(Cc1cc2ccccc2[nH]c1=O)c1ccccc1OC	97	94.5% (inactive)	97% (inactive)	105% (inactive)	105% (inactive)	5.2% (inactive)	99.5	105	-0.26% (inactive)	12.3% (inactive)
CCOC(=O)CCCn1nc(C)n2c(cc3sccc32)c1=O	87.5	94.5% (inactive)	87.5% (inactive)	91.8% (inactive)	102% (inactive)	20.7% (inactive)	81	102	-5.07% (inactive)	-3.77% (inactive)
O=C(NCCC1=CCCCC1)c1cc2c(s1)CS(=O)(=O)C2	114	93.5% (inactive)	114% (inactive)	85.7% (inactive)	88.5% (inactive)	4.64% (inactive)	83.8	88.5	-3.77% (inactive)	-3.28% (inactive)
CCOc1cc(C(=O)NCc2ccncc2)cc(OCC)c1OCC	117	92% (inactive)	117% (inactive)	94.4% (inactive)	90.7% (inactive)	2.97% (inactive)	87.7	90.7	-6.27% (inactive)	-4.76% (inactive)
CCNS(=O)(=O)c1ccc(S(=O)(=O)N(Cc2ccccn2)C2CCCCC2)cc1	102	87% (inactive)	102% (inactive)	109% (inactive)	88.9% (inactive)	13.6% (inactive)	75.3	88.9	-8.92% (inactive)	-5.17% (inactive)
O=C(OCC(=O)c1c[nH]c2ccccc12)C1=COCCO1	96	76.5% (inactive)	96% (inactive)	100% (inactive)	97.5% (inactive)	-2.48% (inactive)	100	97.5	-6.62% (inactive)	6.17% (inactive)
Cc1cccc(NC(=O)COc2ccc(Br)cc2)n1	126	110% (inactive)	126% (inactive)	90.5% (inactive)	99.4% (inactive)	6.92% (inactive)	92.4	99.4	-5.19% (inactive)	11% (inactive)
